Calls of active or inactive are those of the source. The rule behind the calls is not given here.
Biological target: Presenilin-1 (Homo sapiens) (UniProt P49768)
Assay: Binding affinity to gamma-secretase catalytic subunit of PS1 expressed in N2a-APP cells at 0.2 uM followed by irradiated with UV light by Western blot analysis
Type: cell-based
Summary of the method: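 N2a-ANPP cells stably overexpressing APP and all four γ-secretase subunits treated live with 0.2 μM biotinylated photoprobe or DMSO vehicle, irradiated with 350 nm UV; membranes prepared, labeled proteins affinity-purified on streptavidin beads, resolved by SDS gel and Western blotted with antibodies to the four γ-secretase subunits or APP.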

Row | SMILES | Activity
1 | COC(=O)CC1CCN(C(C#CCCCCNC(=O)CCCC[C@@H]2SC[C@@H]3NC(=O)N[C@@H]32)c2ccc(C3(C(F)(F)F)N=N3)cc2)C(c2ccc(C(F)(F)F)cc2)C1 (mixture of isomers) | Active
2 | O=C(O)CC1CCN(C(C#CCCCCOC(=O)CCCC[C@@H]2SC[C@@H]3NC(=O)N[C@@H]32)c2ccc(C3(C(F)(F)F)N=N3)cc2)C(c2ccc(C(F)(F)F)cc2)C1 (mixture of isomers) | Active

Tested on: CHO
Assay: Modulation of gamma-secretase expressed in CHO cells co-expressing wild type APP and PS1 assessed as increase of amyloid beta-38 production sandwich ELISA
Type: cell-based
Summary of the method: (§1)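 CHO cells stably overexpressing wild-type APP and PS1 incubated with compounds; Aβ42, Aβ40 and, for selected compounds, Aβ38 in cell-culture supernatants quantified by sandwich ELISA; IC50 derived for Aβ42.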

Row | SMILES | Activity
3 | CC(C)C#C[C@H](c1ccc(Cl)cc1)N1CC[C@@H](CC(=O)O)C[C@H]1c1ccc(C(F)(F)F)cc1 | Active

Tested on: not listed separately
Assay: Modulation of gamma-secretase expressed in CHO cells co-expressing wild type APP and PS1 assessed as inhibition of amyloid beta-42 production sandwich ELISA
Type: cell-based
Summary of the method: as §1

Row | SMILES | IC50
4 | O=C(O)CC1CCN(C(C#CCCCCNC(=O)CCCC[C@@H]2SC[C@@H]3NC(=O)N[C@@H]32)c2ccc(C3(C(F)(F)F)N=N3)cc2)C(c2ccc(C(F)(F)F)cc2)C1 (mixture of isomers) | 2200 nM
5 | COc1cc(C(C#CC(C)C)N2CCC(CC(=O)O)CC2c2ccc(C(F)(F)F)cc2)ccc1-n1cnc(C)c1 (racemic) | 1000 nM
6 | CC(C)C#C[C@H](c1ccc(Cl)cc1)N1CC[C@@H](CC(=O)O)C[C@H]1c1ccc(C(F)(F)F)cc1 | 87 nM
7 | CC(C)C#C[C@@H](c1ccc(C(F)(F)F)cc1)N1CC[C@H](CC(=O)O)C[C@@H]1c1ccc(C(F)(F)F)cc1 | 350 nM
8 | CC(C)CC[C@H](c1ccc(Cl)cc1)N1CC[C@@H](CC(=O)O)C[C@H]1c1ccc(C(F)(F)F)cc1 | 68 nM
9 | O=C(O)CC1CCN(C(C#CCCCCOC(=O)CCCC[C@@H]2SC[C@@H]3NC(=O)N[C@@H]32)c2ccc(C(F)(F)F)cc2)C(c2ccc(C(F)(F)F)cc2)C1 (mixture of isomers) | 1000 nM
10 | CC(C)C#C[C@H](c1ccc(C(F)(F)F)cc1)N1CC[C@@H](CC(=O)O)C[C@H]1c1ccc(C(F)(F)F)cc1 | 50 nM
11 | CC(C)C#CC(c1ccc(C2(C(F)(F)F)N=N2)cc1)N1CCC(CC(=O)O)CC1c1ccc(C(F)(F)F)cc1 (racemic) | 190 nM
12 | O=C(O)CC1CCN(C(C#CCCCCOC(=O)CCCC[C@@H]2SC[C@@H]3NC(=O)N[C@@H]32)c2ccc(C3(C(F)(F)F)N=N3)cc2)C(c2ccc(C(F)(F)F)cc2)C1 (mixture of isomers) | 500 nM
13 | CC(C)C#C[C@@H](c1ccc(Cl)cc1)N1CC[C@H](CC(=O)O)C[C@@H]1c1ccc(C(F)(F)F)cc1 | 300 nM
14 | CC(C)/C=C\[C@H](c1ccc(Cl)cc1)N1CC[C@@H](CC(=O)O)C[C@H]1c1ccc(C(F)(F)F)cc1 | 30 nM
15 | O=C(O)CC1CCN(C(C#CCCCCO)c2ccc(C3(C(F)(F)F)N=N3)cc2)C(c2ccc(C(F)(F)F)cc2)C1 (racemic) | 2000 nM
16 | CC(C)/C=C\[C@@H](c1ccc(Cl)cc1)N1CC[C@H](CC(=O)O)C[C@@H]1c1ccc(C(F)(F)F)cc1 | 616 nM

From ChEMBL document CHEMBL2169857, “Synthesis of a potent photoreactive acidic γ-secretase modulator for target identification in cells” (Bioorg Med Chem, 2012)
